# OXTR potentiate: human OXTR potentiation | hit rate 0.061% among 320,000 | P30559 | CHO-OTR cells, Fluo-8 calcium fluorescence, potentiator mode; 0% = oxytocin EC15, 100% = EC100 | AID 2445 | activation, % at 3 µM;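 active means activation above that plate's cutoff, the mean activation of tested compounds plus 3 SD, cut at about 6.6% in these data, passing the limit was not always enough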;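 further: 100% uses oxytocin at 75 nM as the full agonist control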
# Target sequence (P30559 whole entry, looked up): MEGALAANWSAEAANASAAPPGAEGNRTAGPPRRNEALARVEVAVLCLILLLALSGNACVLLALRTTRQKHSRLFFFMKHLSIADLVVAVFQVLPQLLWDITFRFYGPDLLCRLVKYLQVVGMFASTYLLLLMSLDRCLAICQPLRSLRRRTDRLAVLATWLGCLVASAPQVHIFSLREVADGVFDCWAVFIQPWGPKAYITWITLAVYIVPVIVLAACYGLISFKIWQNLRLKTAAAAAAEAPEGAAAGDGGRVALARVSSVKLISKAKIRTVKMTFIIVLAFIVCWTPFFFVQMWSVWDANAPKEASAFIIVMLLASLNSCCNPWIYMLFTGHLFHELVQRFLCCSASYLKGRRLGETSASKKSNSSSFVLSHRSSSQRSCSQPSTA
#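 System: human OTR in CHO cells / Also added: sub-maximal oxytocin, roughly EC15 / Control set: EC15 oxytocin low, 75 nM oxytocin high / Schedule: 6 min compound pre-incubation at room temperature, 100 s kinetic read / Compound: single-point 3.0 µM / Replication: singlicate / Technique: Fluo-8 calcium dye fluorescence / Read-out basis: % activation of max/min ratio relative to oxytocin controls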
# CHO parental Ca: counter-screen: ATP calcium response change in parental CHO cells | hit rate 0.63% among 330,000 | parental CHO-K1, ATP-induced calcium, Fluo-8 fluorescence | inhibition, % at 5.6 µM;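 active means inhibition above that plate's mean sample inhibition plus 3 SD, cut at about 26% in these data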;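 further: 0% = ATP-challenged DMSO wells and 100% = DMSO wells without ATP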
#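 Assay system: untransfected parental CHO cell line. Also added: ATP agonist challenge. Dosing: one dose, 5.6 µM nominal. Measured by: Fluo-8 fluorescence. Read-out: % inhibition. Benchmarks: ATP wells versus no-ATP DMSO wells. Repeats: no replicates.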
# OX1R antag-1: human HCRTR1 antagonism; inhibition, % at 5 µM; O43613; AID 434989; hit rate 0.43% among 330,000; CHO/OX1R cells, Fluo-8 calcium fluorescence, orexin A;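 active means inhibition above its plate's threshold, mean inhibition of all tested compounds on the plate plus 3 SD, cut at about 37% in these data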;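 further: 0% = orexin A challenge wells and 100% = SB-334867-A antagonist wells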
# V1aR counter: counter-screen for oxytocin receptor agonists: human V1a receptor agonists; CHO-V1R cells, Fluo-8 calcium fluorescence, agonist mode; 0% DMSO, 100% 3 nM vasopressin; activation, % at 3 µM; P37288; hit rate 0.25% among 320,000;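 active means activation above the mean activation of all tested compounds plus 3 SD, per screening run, cut at about 20% in these data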;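 further: signal is peak over basal fluorescence ratio across a 100 second FLIPR read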
# OXTR agonist: human OXTR agonism; activation, % at 3 µM; P30559; CHO-OTR cells, Fluo-8 calcium fluorescence; normalized: DMSO 0%, oxytocin 100%; hit rate 0.32% among 320,000;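 active means activation above the mean of all tested compounds plus 3 SD, cutoff set per screening run, cut at about 20% in these data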;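 further: peak over basal fluorescence ratio from a 100 s FLIPR kinetic read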
# OX1R antag-2: OX1R (human) antagonism; O43613; OX1R-expressing cells, FRET antagonist read-out; inhibition, % at 6.6 µM; hit rate 1.8% among 330,000; AID 485270; in the data active means inhibition mostly above about 38%, no sharp cut-off; inactive means mostly below about 40%;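 further: 0% = agonist challenge alone and 100% = reference antagonist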
# The depositor's hits bear a star; nt = no result given. Compounds with a hit are over-represented: about 2.7% of the library has one in this group of screens.
SMILES,OXTR potentiate,CHO parental Ca,OX1R antag-1,V1aR counter,OXTR agonist,OX1R antag-2
NCCNC[C@@H]1COC2(CCCCCCCCCCC2)O1,4.3,-9.5,-13.3,3.8,3.5,5.9
Brc1ccccc1CN1CCN(Cc2c[nH]c3ccccc23)CC1,-11.9,6.1,4.1,2.1,5.4,24.8
CC(=O)c1c(C)[nH]c(C(=O)OCC(=O)Nc2cc(Cl)ccc2[N+](=O)[O-])c1C,-16.8,26.8*,-7.8,9.2,11.3,48.4*
CCOC(=O)CCCNc1ccc([N+](=O)[O-])cc1[N+](=O)[O-],-5.3,5.0,-6.4,6.1,3.9,70.8*
Cc1ccc(OCC(=O)N(C)C2CCCCC2)c([N+](=O)[O-])n1,0.6,-16.9,-4.6,1.4,-0.5,15.6
O=C(COC(=O)c1cc([N+](=O)[O-])ccc1N1CCOCC1)Nc1ccc(Cl)cn1,-5.6,-15.2,-21.5,0.2,-1.7,51.9*
O=C(CCN1CCC(c2ccc(Cl)s2)=N1)c1ccc(Cl)s1,1.4,0.1,-12.0,2.0,1.2,8.1
Cc1ccccc1OCC(=O)N1N=C(C(F)(F)F)CC1(O)C(C)(C)C (configuration not stated),-13.4,33.0*,17.3,3.2,-1.3,23.2
O=C(Nc1ccc2oc(-c3cccnc3)nc2c1)c1ccco1,-4.0,-15.1,-15.9,-0.5,0.8,31.7
CCOc1cc2c(cc1/C=C(/C#N)c1ccc(C(=O)O)cc1)OCO2,-10.9,10.6,11.0,-0.6,-1.5,21.0
Cc1cc(C(=O)OCC(=O)N2c3ccccc3CC2C)c(C)o1 (configuration not stated),-7.9,-26.1,-23.3,0.9,-3.0,15.5
CCOc1ccc(OCCN2C(=O)NC(Cc3c[nH]c4ccccc34)C2=O)cc1 (configuration not stated),-18.3,-16.6,16.3,4.3,3.4,43.0*
CCOc1ccc(N(CC(=O)Nc2cccc(Cl)c2)S(=O)(=O)c2c(C)noc2C)cc1,-8.4,39.6*,-5.4,0.8,0.9,17.6
CC(NC(=O)COc1cccnc1[N+](=O)[O-])c1ccc(Cl)cc1 (configuration not stated),-14.3,-0.5,-18.0,4.6,3.5,15.5
COc1ccc(CC(=O)NNS(=O)(=O)c2ccc([N+](=O)[O-])cc2)cc1OC,-3.6,-2.2,-5.2,0.3,0.8,29.0
COc1ccccc1CNC(=O)CN(c1ccc(C)cc1)S(=O)(=O)c1c(C)n[nH]c1C,-19.6,-18.0,-13.8,0.5,-2.0,18.8
Cc1oc(=O)cc(OCc2ccccc2)c1C,nt,-12.6,-14.5,nt,nt,7.4
C=C(C)CCC(C)N1CCC(n2nccc2NC(=O)CCCc2ccccc2)CC1 (configuration not stated),-8.8,-37.6,-21.9,3.1,2.2,15.5
N#Cc1cccc(S(=O)(=O)N2CCN(c3ccnc4cc(Cl)ccc34)CC2)c1,-16.1,9.2,2.1,9.8,4.5,8.9
O=C(OCC(=O)N1CCCCC1)c1ccc2c(c1)C(=O)N(Cc1ccco1)C2=O,-2.2,-16.2,-6.8,1.3,3.1,32.6*
CC(=O)c1c(C)[nH]c(C(=O)OCC(=O)N2CC(C)OC(C)C2)c1C (configuration not stated),0.8,6.2,-6.7,1.8,1.1,14.2
COc1cc(NS(=O)(=O)c2c(C(=O)N3CCOCC3)c(C)n(C)c2C)cc(OC)c1OC,-9.1,-1.0,-22.0,-0.2,-0.3,11.1
O=c1cc(-c2ccc(F)cc2)oc2ccccc12,-0.3,-14.7,-9.9,-1.7,-2.7,20.9
CCOc1ccc(N2C(=O)CC(NCCc3c[nH]c4ccccc34)C2=O)cc1 (configuration not stated),-12.7,-7.4,14.0,0.9,0.8,61.4*
Cc1ccc([C@H]2C(C(=O)O)=CC[C@@H](c3ccc(C(C)C)cc3)N2S(=O)(=O)c2ccc(C)cc2)cc1,-10.8,36.6*,28.6,0.7,2.0,29.1
SMILES,OXTR potentiate,CHO parental Ca,OX1R antag-1,V1aR counter,OXTR agonist,OX1R antag-2
Cc1c(NC(=O)Nc2ccc(Cl)cc2)c(=O)n(-c2ccccc2)n1C,3.8,-9.3,-24.2,0.6,0.3,4.8
Cc1ccc2nc(C(O)C(O)c3nc4ccc(C)cc4[nH]3)[nH]c2c1 (configuration not stated),-6.0,-26.6,-24.2,5.2,-0.5,-14.4
CCn1c2ccccc2c2cc(NC(=O)CSc3nnc(-c4ccc(OC)cc4)n3N)ccc21,-2.1,-15.5,-8.0,-0.6,-1.4,49.6*
O=C(O)CN1C(=O)c2ccc(Oc3ccc([N+](=O)[O-])cc3)cc2C1=O,-11.8,-1.2,11.4,-0.2,0.5,52.6*
OCC[C@H]1C[C@@H](O)[C@H](O)[C@@]2(Cc3ccccc3O2)O1,-0.6,-1.4,-13.4,0.7,0.3,8.8
COc1cc(/C=C(\C#N)c2nc3ccccc3s2)ccc1OCC(=O)Nc1ccccc1,-3.6,45.7*,43.5,12.5,10.7,12.2
CCCCN1C(=O)C(=O)N(CC(=O)c2cc(C)n(C3CC3)c2C)C1=O,-6.3,-16.6,-23.7,2.7,1.2,-4.2
Cc1ccc(NC(=O)CNc2cccc(S(=O)(=O)N3CCCCC3)c2)cc1F,-13.3,-10.8,-27.9,3.7,2.8,4.0
CC(=O)Oc1ccc2oc(/C=C/N(C)C)c([N+](=O)[O-])c2c1,-2.1,-2.9,3.7,-0.6,-0.6,50.3*
COc1cc(/C=C2\SC(=O)NC2=O)ccc1Oc1ccc([N+](=O)[O-])cn1,-2.6,-4.5,-9.3,2.9,2.8,52.7*
O=[N+]([O-])c1ccc(N=NN(CCO)CCO)cc1,-2.2,-1.1,1.4,0.7,1.8,47.5*
O=C(Nc1cc2c(cc1[N+](=O)[O-])OCCO2)c1cccnc1,-5.1,-14.3,-5.7,-0.4,-0.2,50.2*
O=C(O)CSCC(=O)N1CCN(S(=O)(=O)c2cc(Cl)cc(Cl)c2)CC1,-8.1,-3.2,-7.7,0.8,1.2,4.2
O=C1c2ccc(-c3ccc4c(c3)C(=O)N(CCCO)C4=O)cc2C(=O)N1CCCO,3.4,-1.8,-11.6,-0.9,1.0,59.3*
COc1ccccc1N(CC(=O)NCCSCc1ccco1)S(=O)(=O)c1ccccc1,-13.7,-33.5,23.3,4.3,0.7,50.9*
Cc1cc(OCC(=O)NCCc2ccc(Cl)cc2)c2c(C)cc(=O)oc2c1,-9.0,-34.2,-32.7,0.3,0.0,0.0
CC(=O)Oc1ccccc1/C=C/c1ccc2ccccc2[n+]1C,-3.6,-14.7,-5.3,-0.8,-0.6,66.0*
CC(NC(=S)Nc1ccc(OC(F)F)c(Cl)c1)C(C)(C)C (configuration not stated),-11.0,34.3*,37.8*,6.5,13.5,24.4
O=C(CN1C(=O)NC2(CCCc3ccccc32)C1=O)Nc1cccc(S(=O)(=O)N2CCCCC2)c1 (configuration not stated),-9.1,-7.4,-27.2,0.5,-0.6,3.3
COCCNC(=O)c1cc2cc3ccc(OC)cc3nc2o1,-9.2,-4.3,9.1,1.0,-0.1,30.9
